# Measurements pooled from the literature.
# Lines come from different studies, so protocols differ.
# Target: Serine/threonine-protein kinase PRP4 homolog (PRPF4B, Homo sapiens, UniProt Q13523)
SMILES,assay,conditions,remaining binding
CC(C)(O)c1cncc(-c2nc3ccc(F)cc3n2C2CC2)c1,"cell-free assay, competition with immobilised ligand",1 µM,58%
CN(C)c1ncc(F)c(-c2cnn3ncccc23)n1,binding,1 µM,100%
FC(F)(F)c1ccc2c(c1)nc(-c1cccnc1)n2C1CC1,"cell-free assay, competition with immobilised ligand",1 µM,98%
CC1CCCN1c1nccc(-c2cnn3ncccc23)n1 (stereo not shown),binding,1 µM,100%
Cc1c(NC(=O)c2cc(C(N)=O)nc3cc(F)ccc23)c(C(F)(F)F)nn1Cc1ccc(C(C)(C)C)cc1,"cell-free assay, competition with immobilised ligand",1 µM,73%
CN(c1nccc(-c2cnn3ncccc23)n1)C1CC1,binding,1 µM,100%
O=C(c1ccc(Nc2ncc(Cl)c(-c3cc4ccccc4s3)n2)cc1)N1CCC(N2CCCC2)CC1,"binding, competition with immobilised ligand",1 µM,3.7%
O=C(NCc1ncc(C(F)(F)F)cc1Cl)c1ccc2c(c1)C1(CCS(=O)(=O)CC1)[C@@H](C1CC1)N2S(=O)(=O)c1ccc(F)cc1,"cell-free assay, competition with immobilised ligand",1 µM,84%
N[C@@H]1CCN(c2nccc(-c3cnn4ncccc34)n2)C1,binding,1 µM,100%
O=C(c1ccc(Nc2ncc(Cl)c(-c3ccc(Cl)s3)n2)cc1)N1CCC(N2CCCC2)CC1,"binding, competition with immobilised ligand",1 µM,19%
Cc1nn(C)cc1-c1nc2c(N3CCN(Cc4ccc(Cl)cc4)CC3)c(Cl)cnc2[nH]1,"binding, competition with immobilised ligand",1 µM,100%
CN(CCCC(F)(F)F)c1nccc(-c2cnn3ncccc23)n1,binding,1 µM,100%
COc1cnc(Nc2cccc(S(N)(=O)=O)c2)nc1N1CCN(c2ccccc2)CC1,"binding, competition with immobilised ligand",1 µM,90%
O=C(Nc1c[nH]nc1C(=O)NC1CCNCC1)c1cc(F)cc(F)c1,"binding, competition with immobilised ligand",1 µM,82%
C[C@@H](c1ccc(-n2cnc3c(N)ncnc32)cc1)N1CCc2nn(C)c(Cc3ccccc3)c2C1=O,"binding, competition with immobilised ligand",0.1 µM,100%
F[C@@H]1CCN(c2nccc(-c3cnn4ncccc34)n2)C1,binding,1 µM,100%
CC(=O)N1CCC(c2ccc(C(=O)NC(=N)N)cc2C(F)(F)F)CC1,"cell-free assay, competition with immobilised ligand",1 µM,78%
C[C@H]1CCN(c2nccc(-c3cnn4ncccc34)n2)C1,binding,1 µM,53%
O=C(c1ccc(Nc2nccc(-c3cc4ccccc4s3)n2)cc1)N1CCC(N2CCCC2)CC1,"binding, competition with immobilised ligand",1 µM,6.3%
COc1ncc2cc3ccccc3nc2c1C#N,"cell-free assay, competition with immobilised ligand",5 µM,100%
C[C@@H]1CN(c2cc(-c3nn(C)c4ccc(OC5(C)CC5)cc34)ncn2)C[C@H](C)O1,"cell-free assay, competition with immobilised ligand",1 µM,100%
c1cncc(-c2cccc(Nc3nccc(NC4CCCCC4)n3)c2)c1,"binding, competition with immobilised ligand",10 µM,100%
